Compound activity: PubChem BioAssay, several laboratories
Arbovirus inh: antivirals against arbovirus infection; arbovirus infection cell-based antiviral screen; inhibition, % at 10 µM; 0.37% of 200,000 active; AID 1251; in the data active means inhibition above about 30%
ABCG2 block: inhibitors of human ABCG2 transporter, ABCB1 counter-screen | 0.1% of 190,000 active | Q9UNQ0 | inhibition, % at 6.6 µM | IgMXP3 cells, JC-1 efflux, flow cytometry;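 active means inhibition above 80%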;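 further: 0% = DMSO and 100% = nicardipine control wells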
Target sequence (Q9UNQ0 whole entry, looked up): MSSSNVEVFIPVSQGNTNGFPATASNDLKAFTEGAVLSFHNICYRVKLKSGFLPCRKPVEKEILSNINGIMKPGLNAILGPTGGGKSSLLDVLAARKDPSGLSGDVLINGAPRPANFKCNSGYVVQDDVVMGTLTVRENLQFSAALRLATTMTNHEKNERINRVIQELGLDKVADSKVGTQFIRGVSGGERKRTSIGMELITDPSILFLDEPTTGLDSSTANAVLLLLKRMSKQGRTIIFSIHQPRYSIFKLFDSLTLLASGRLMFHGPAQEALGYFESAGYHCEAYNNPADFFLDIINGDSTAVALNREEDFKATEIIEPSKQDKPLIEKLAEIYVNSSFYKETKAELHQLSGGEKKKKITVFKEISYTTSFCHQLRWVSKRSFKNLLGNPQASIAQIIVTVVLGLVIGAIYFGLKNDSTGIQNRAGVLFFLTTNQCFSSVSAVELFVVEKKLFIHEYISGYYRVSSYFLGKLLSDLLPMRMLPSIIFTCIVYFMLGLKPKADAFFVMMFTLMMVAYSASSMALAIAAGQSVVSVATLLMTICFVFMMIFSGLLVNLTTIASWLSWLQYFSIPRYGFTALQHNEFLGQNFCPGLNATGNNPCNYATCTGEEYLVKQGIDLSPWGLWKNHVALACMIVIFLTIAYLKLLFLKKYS
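Assay system – ABCG2 IgMXP3 and barcoded ABCB1 CCRF-Adr cell mix · Input – 3 million cells/mL in well · Reagent – JC-1 fluorescent substrate · Compound – single test compound dose, 6.6 µM final · Timing – 10 min exposure at 25 °C with rotation, no wash · Detection – flow cytometry of retained JC-1 fluorescence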
MDM2 E3 inh: inhibitors of human Mdm2 E3 ubiquitin ligase | Q00987 | cell-based MDM2 ubiquitination luciferase reporter, 2 h; 0 = plate control, 100 = twice control, blank-subtracted | signal enhancement, % at 5 µM | 0.11% of 210,000 active;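 active means signal enhancement of 30% or more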;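 further: luminescence tracks abundance of the self-degrading MDM2-luciferase fusion protein; higher signal means inhibition of MDM2 E3 ligase activity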
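Timing – 2 h compound exposure at 37 °C · Assay system – mammalian cells stably expressing self-ubiquitinating, self-degrading MDM2 E3–luciferase fusion · Amount – 2000 cells seeded into each well · Measure – % luminescence enhancement versus blank-corrected plate control mean · Measured by – SteadyLite luminescence, 15 min reagent step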
ABCB1 inh: blocks JC-1 efflux by human ABCB1 transporter; P08183; CCRF-Adr cells, flow cytometry; inhibition, % at 6.6 µM; 0.067% of 190,000 active; in the data active means inhibition above about 40%;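 further: 0% = vehicle and 100% = reference inhibitor; higher value means more JC-1 retained so stronger ABCB1 efflux block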
Rad51 HR inh: Rad51 (human) homologous recombination inhibition. Q06609. hRad51 DNA strand exchange, fluorescence dequenching. inhibition, % at 10 µM. 0.085% of 200,000 active. AID 1385;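 active means inhibition above 40% at the single screening dose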;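 further: 0% = DMSO control wells and 100% = blanks with heterologous ssDNA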
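System: hRad51 filaments on single-stranded DNA; reagent: Fluorescein- and BHQ1-tagged 47-mer duplex; compound dosing: one concentration, 10 µM final; timing: filaments 15 min 37 °C, then compound 30 min; measured by: fluorescein emission 520 nm, excitation 485 nm; benchmarks: per-plate controls and blanks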
Starred values were filed as active, the others as inactive. Most compounds without a hit are left out; they make up all but 0.62% or so of the library.

For O=C1OCC2=C1C(c1ccccc1)CC(=O)N2c1ccccc1 (configuration not stated) the results were Arbovirus inh 3.5, ABCG2 block 4.5, MDM2 E3 inh -4.0, ABCB1 inh 1.1 and Rad51 HR inh 51.3*.
Screening Cc1nnn(-c2nonc2N)c1C(=O)NNC(=O)c1ccc(Cl)c(Cl)c1 returned Arbovirus inh 0.0, ABCG2 block 8.7, MDM2 E3 inh -12.0, ABCB1 inh 0.1 and Rad51 HR inh -5.5.
For c1csc(-c2csc3ncnc(NCCCN4CCOCC4)c23)c1 the results were Arbovirus inh 18.0, ABCG2 block 2.3, MDM2 E3 inh -25.7, ABCB1 inh 0.8 and Rad51 HR inh 5.4.
`O=C(CN1C(=O)c2ccccc2S1(=O)=O)Nc1ccc(S(=O)(=O)N2CCCCC2)cc1` gave Arbovirus inh 0.1, ABCG2 block 21.8, MDM2 E3 inh -1.2, ABCB1 inh 0.7 and Rad51 HR inh 72.8*.
Fc1cccc(Cl)c1/C=N/n1c(-c2cccnc2)n[nH]c1=S was read as Arbovirus inh -5.3, ABCG2 block -6.4, MDM2 E3 inh 44.6*, ABCB1 inh -2.4 and Rad51 HR inh 2.6.
CNC(=S)NNC(=O)c1c(C)nc2cc(C)ccn12 was read as MDM2 E3 inh -13.5 and Rad51 HR inh 4.1.
For Cc1ccc(C(=O)Nc2scc(-c3ccccc3)c2C(=O)O)o1 the results were Arbovirus inh 62.0*, ABCG2 block -0.1, MDM2 E3 inh -6.7, ABCB1 inh 0.0 and Rad51 HR inh -4.2.
Screening Nc1ccn([C@@H]2O[C@H](CO)[C@@H](O)C2O)c(=O)n1 (some centres not stated) returned Arbovirus inh -11.8, ABCG2 block 1.3 and Rad51 HR inh -6.3.
For COc1ccc2nc(NC(=O)C3CCN(S(=O)(=O)c4cnc[nH]4)CC3)sc2c1 the results were Arbovirus inh 15.3, ABCG2 block -7.1, MDM2 E3 inh -22.2, ABCB1 inh -1.4 and Rad51 HR inh 1.7.
`O=C(Nc1nnc(SCc2ccc(F)cc2)s1)c1ccc2c(c1)C(=O)N(c1ccccc1Cl)C2=O` gave Arbovirus inh 43.8*, ABCG2 block -3.8, MDM2 E3 inh 0.2 and ABCB1 inh -2.0.
Screening O=C(Nc1cccc(Cl)c1)Nc1ccnc(-c2cccnc2)n1 returned Arbovirus inh 34.4*, ABCG2 block 1.2, MDM2 E3 inh -27.7, ABCB1 inh -0.1 and Rad51 HR inh -7.0.
`COCCCn1c(N)c(-c2nc3ccccc3n2C)c2nc3ccccc3nc21` gave Arbovirus inh 44.1*, ABCG2 block 0.3, MDM2 E3 inh -14.5, ABCB1 inh 0.5 and Rad51 HR inh 2.9.
Screening Brc1ccc(-c2csc(N/N=C/c3ccco3)n2)cc1 returned Arbovirus inh 24.0, ABCG2 block 4.2, MDM2 E3 inh -25.3, ABCB1 inh -0.9 and Rad51 HR inh 16.9.
`COc1cc2c(cc1OC)CN(C(=O)c1ccco1)CC2` gave Arbovirus inh 14.3, ABCG2 block 4.0, MDM2 E3 inh 35.2*, ABCB1 inh 0.8 and Rad51 HR inh -10.0.
Screening Cc1nc2c(-c3ccc(F)cc3)c(C)nn2c(C)c1CCC(=O)Nc1ccccc1F returned Rad51 HR inh -1.6.
`O=C(Nc1ccc(Cl)cc1)c1ccc(-n2cccn2)c([N+](=O)[O-])c1` gave Arbovirus inh 5.5, ABCG2 block 3.2, MDM2 E3 inh 38.4*, ABCB1 inh 0.0 and Rad51 HR inh -7.1.
For C/C(=N\NC(=O)c1c(Cl)c(C)nn1C)c1ccc(NC(=O)c2ccncc2)cc1 the results were Arbovirus inh 40.6*, ABCG2 block -1.2, MDM2 E3 inh -7.2, ABCB1 inh 0.1 and Rad51 HR inh 5.6.
O=C(Nc1ccccc1O)c1c(O)c2c([nH]c1=O)CCCC2 was read as Arbovirus inh 22.1, ABCG2 block 2.8, MDM2 E3 inh -19.4 and ABCB1 inh 0.8.
`c1ccc(N2CCN(c3ccccc3)C2c2cccs2)cc1` gave Arbovirus inh -11.0, ABCG2 block 4.4, MDM2 E3 inh 36.3*, ABCB1 inh 0.9 and Rad51 HR inh -26.2.
For O=c1/c(=C/c2ccc(O)c([N+](=O)[O-])c2)sc2nc3ccccc3n12 the results were Arbovirus inh 30.5*, ABCG2 block 1.1, MDM2 E3 inh -20.6, ABCB1 inh -0.1 and Rad51 HR inh 2.9.
For CCOc1ccc2nc(NC(=O)C3CCN(S(=O)(=O)c4cnc[nH]4)CC3)sc2c1 the results were Arbovirus inh 30.3*, ABCG2 block -0.9, MDM2 E3 inh -13.8, ABCB1 inh -0.2 and Rad51 HR inh 6.6.
For O=C(O)c1cccc(N/N=C/C2=C(Cl)c3cc(Cl)ccc3SC2)c1 the results were Arbovirus inh 45.6*, ABCG2 block -3.7, MDM2 E3 inh 2.3, ABCB1 inh -1.6 and Rad51 HR inh -44.2.
Screening O=c1[nH]c2cc(Cl)ccc2n1-c1ccccc1 returned Arbovirus inh 0.3, ABCG2 block 6.3, MDM2 E3 inh -11.0, ABCB1 inh 1.4 and Rad51 HR inh -12.5.
Cc1ccccc1N1C(=O)C(Oc2ccc(Cl)cc2)C1CNCCCOC(C)C (configuration not stated) was read as Arbovirus inh 11.2, ABCG2 block 15.5, MDM2 E3 inh 1.8, ABCB1 inh 22.1 and Rad51 HR inh 3.3.
Cc1ccc(Nc2nc(N)c([N+](=O)[O-])c(N3CCC(C)CC3)n2)cc1C was read as Arbovirus inh -35.6, ABCG2 block 4.7, MDM2 E3 inh 3.1, ABCB1 inh 0.4 and Rad51 HR inh 8.9.
CCN1/C(=C/C=C/c2oc3ccc(-c4ccccc4)cc3[n+]2CC)Oc2ccc(-c3ccccc3)cc21 was read as Arbovirus inh -28.2, MDM2 E3 inh -12.9, ABCB1 inh active and Rad51 HR inh inactive.
CCOc1ccc(C(C)=O)cc1NC(=O)/C=C\C(=O)O was read as Arbovirus inh 4.6, ABCG2 block 3.8, MDM2 E3 inh -14.8, ABCB1 inh 1.7 and Rad51 HR inh -2.0.
For Cc1ccc(S(=O)(=O)N2CCN(c3ccnc4cc(Cl)ccc34)CC2)cc1 the results were Arbovirus inh 15.1, ABCG2 block 1.2, MDM2 E3 inh -19.4 and ABCB1 inh 5.6.
CCOC(=O)c1c(NC(=O)CSC(=S)N2CCOCC2)sc(C)c1C was read as Arbovirus inh -16.9, ABCG2 block 26.8, MDM2 E3 inh -8.7, ABCB1 inh 1.9 and Rad51 HR inh -2.9.
CCOC(=O)N1C/C(=C\c2ccccc2)C(=O)/C(=C/c2ccccc2)C1 was read as MDM2 E3 inh 45.5*.
For Cc1cc(C)nc(S/C=C/C(=O)c2ccccc2F)n1 the results were MDM2 E3 inh 38.7* and Rad51 HR inh 8.1.
Nc1c(-c2ccccc2)c(CSc2nc3ccccc3[nH]2)nn1-c1cccc(Cl)c1 was read as Arbovirus inh 34.4*, ABCG2 block 32.1, MDM2 E3 inh -9.8, ABCB1 inh 22.4 and Rad51 HR inh 7.1.
For O=C(O)C1CCCCC1C(=O)Nc1nc(-c2ccc(Cl)s2)cs1 (configuration not stated) the results were Arbovirus inh 38.5*, ABCG2 block 1.9, MDM2 E3 inh 14.0, ABCB1 inh 0.5 and Rad51 HR inh -4.4.
